Test results as given in ChEMBL document CHEMBL3992483, “Traceless Solid-Phase α-Hydroxytropolone Synthesis” (Medchemcomm, 2016).
“And” between values parts separate entries of the source, which are not always exact repeats. Equal entries are not always repeated.

What was measured:
CEM-SS = experiment: (§1) Cytotoxicity against human CEM-SS cells assessed as reduction in cell viability by XTT assay; format: cell-based; settings: cem-ss
Procedure, shortened: (§2)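 Uninfected CEM-SS cells in the same plate as the HIV-1 RF infection assay. Compounds tested at 2-fold dilutions from 50 µM to 0.78 µM final, in duplicate. CC50 estimated by regression analysis.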

[1] = as §1; format: cell-based; settings: CEM-SS cells; procedure, shortened: as §2
[2] = test system: Human immunodeficiency virus 1; experiment: Antiviral activity against HIV1 RF infected in human CEM-SS cells assessed as cytoprotective effect by measuring cell viability at 0.78 to 50 uM by XTT assay relative to control; format: functional
Procedure, shortened: (§3)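 HIV-1 strain RF infection of CEM-SS cells. Samples dissolved at 10 mM in DMSO, tested at 2-fold dilutions from 50 µM down to 0.78 µM final, in duplicate. EC50 estimated by regression analysis.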

[3] = test system: Human immunodeficiency virus 1; experiment: Stabilization of HIV1 RT-RNase H by sypro-orange dye-based differential scanning fluorimetric analysis
Procedure, shortened: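 Thermal shift of HIV RT RNase H in 20 mM HEPES pH 7.5, 10 mM MgCl2, 100 mM NaCl with Sypro Orange at 1:2000. 1 µL of 1 mM compound in DMSO added to 49 µL of this buffer. Heated 30 to 80 °C in 0.2 °C steps, read at ex 483 / em 568 nm. ΔTm determined, duplicate runs.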

[4] = Inhibition of HIV1 RT-RNase H activity using 18-nucleotide 3'-fluorescein-labeled RNA/5'-dabsyl-labeled DNA hybrid after 10 mins by FRET assay; design: species or system Human immunodeficiency virus 1
[5] = test system: Human immunodeficiency virus 1; experiment: Antiviral activity against HIV1 RF infected in human CEM-SS cells assessed as cytoprotective effect by measuring increase in cell viability by XTT assay; format: functional, cell-based; procedure, shortened: as §3

SMILES	CC50 (CEM-SS)	CC50 [1] [nM]	Activity [2] [%]	ΔTm [3]	IC50 [4]	EC50 [5]	EC50 ([5]; Human immunodeficiency virus 1, RF, CEM-SS) [nM]
Cc1cc(O)c(=O)c(O)cc1-c1ccc(C(F)(F)F)cc1	2200 to 6700 nM	2300 to 7100	<35	0.2 °C and 0.9 °C	800 nM and 1100 nM	–	–
Cc1cc(O)c(=O)c(O)cc1C(=O)C1CCCCC1	2700 to 7000 nM	2300 to 3100	<35	2 °C and 2.4 °C	520 nM and 210 nM	–	–
Cc1cc(O)c(=O)c(O)cc1C(=O)c1ccc(-c2ccccc2)cc1	100 to 830 nM	140 to 970	<35	1.7 °C and 1.9 °C	1000 nM and 590 nM	–	–
Cc1cc(O)c(=O)c(O)cc1C(=O)c1ccccc1	2600 to 8800 nM and 7200 to 8800 nM	–	<35	2.5 °C and 2.9 °C	320 nM and 220 nM	–	–
Cc1cc(O)c(=O)c(O)cc1-c1ccccc1	5600 to 7000 nM and 2500 to 3700 nM	–	<35	2.2 °C and 1.5 °C	250 nM and 390 nM	–	–
Cc1cc(O)c(=O)c(O)cc1-c1cccc2ccccc12	3300 to 6700 nM	2100 to 5400	<35	1 °C and 1.5 °C	560 nM and 260 nM	–	–
CC(=O)c1cc(O)c(=O)c(O)cc1C	7700 to 24000 nM and 20000 to 21000 nM	–	–	2.3 °C and 2.9 °C	570 nM and 290 nM	2800 to 5200 nM and 6500 to 7300 nM	–
COC(=O)c1cc(O)c(=O)c(O)cc1C	5400 to 11000 nM and 15000 nM	–	–	2.9 °C and 2.7 °C	440 nM and 160 nM	2200 to 4200 nM and 7200 to 7700 nM	–
CCOC(=O)c1cc(O)c(=O)c(O)cc1C	8500 to 9700 nM and 22000 nM	–	<50	2.9 °C and 2.4 °C	540 nM and 250 nM	–	4800 to 5100
